We go through nine molecules from ChEMBL document CHEMBL1124795, “Synthesis and cytotoxicity of deoxyadenosine analogues: isomer distribution in the sodium salt glycosylation of 2,6-disubstituted purines” (J Med Chem, 1990).

Calls of active or inactive are those of the source. The rule behind the calls is not given here.

In data set [1] the test system is K562. Put plainly: In vitro toxicity which caused 50% decrease in [14C]- leucine incorporation by the K-562 cells in culture. The format is functional. As to conditions: Homo sapiens, read-out: ID50 (the source's name). The procedure, abridged: (§1)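 Cells seeded at 10⁴ per well and exposed to compounds for 3 days in RPMI 1640 with 10% fetal calf serum, glutamine and antibiotics, at 37 °C under 5% CO₂. [¹⁴C]-L-leucine (0.5 μCi/mL) was present for the final 24 h. Protein was precipitated with 0.2 N perchloric acid, collected on glass-fibre filters and scintillation-counted. ID50 (μM, 50% drop in incorporation) was read from triplicate dose-response curves.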

Data set [2] relates to PHA-Ly. As to the kind of experiment: In vitro toxicity which caused 50% decrease in [14C]- leucine incorporation by the PHA-LY cells in culture. The format is functional. As to conditions: Homo sapiens, read-out: ID50 (the source's name). The procedure, abridged:
as §1

For data set [3], the system named is HL-60. Put plainly: In vitro toxicity which caused 50% decrease in [14C]- leucine incorporation by the HL-60 cells in culture. As to conditions: Homo sapiens, read-out: ID50 (the source's name). The format is functional. Summed up: as §1
The subject of data set [4] is B-95-8 cell line. As to the kind of experiment: In vitro toxicity which caused 50% decrease in [14C]- leucine incorporation by the B-95-8 cells in culture. The format is functional, Callitrichidae. As to conditions: Saguinus oedipus, read-out: ID50 (the source's name). Summed up:
as §1

Data set [5] concerns NALL-1. As to the kind of experiment: (§2) In vitro toxicity which caused 50% decrease in [14C]- leucine incorporation by the NALL-1 cells in culture. The format is functional. As to conditions: Homo sapiens, read-out: ID50 (the source's name). The procedure, abridged:
as §1

For data set [6], the system named is Raji. As to the kind of experiment: (§3) In vitro toxicity which caused 50% decrease in [14C]- leucine incorporation by the Raji cells in culture. The format is functional. As to conditions: Homo sapiens, read-out: ID50 (the source's name). The procedure, abridged:
as §1

Data set [7] deals with MOLT-4. Put plainly: (§4) In vitro toxicity which caused 50% decrease in [14C]- leucine incorporation by the MOLT-4 cells in culture. The format is functional. As to conditions: Homo sapiens, read-out: ID50 (the source's name). Summed up:
as §1

Data set [8] deals with U-937. Put plainly: (§5) In vitro toxicity which caused 50% decrease in [14C]- leucine incorporation by the U-937 cells in culture. The format is functional. As to conditions: Homo sapiens, read-out: ID50 (the source's name). Summed up:
as §1

The subject of data set [9] is NALL-1. Put plainly: In vitro toxicity which caused 50% decrease in [14C]- leucine incorporation by the NALL-1 cells in culture at 40 uM; IN-Inactive. As to conditions: Homo sapiens. The format is functional, cell-based. The procedure, abridged:
as §1

Data set [10] has as its system B-95-8 cell line. As to the kind of experiment: In vitro toxicity which caused 50% decrease in [14C]- leucine incorporation by the B-95-8 cells in culture at 40 uM; IN-Inactive. The format is functional, cell-based. Summed up: as §1
The subject of data set [11] is PHA-Ly. Put plainly: In vitro toxicity which caused 50% decrease in [14C]- leucine incorporation by the PHA-LY cells in culture at 40 uM; IN-Inactive. As to conditions: Homo sapiens. The format is functional, cell-based. The procedure, abridged:
as §1

Data set [12] relates to MOLT-4. Put plainly: In vitro toxicity which caused 50% decrease in [14C]- leucine incorporation by the MOLT-4 cells in culture at 40 uM; IN-Inactive. The format is functional, cell-based. As to conditions: Homo sapiens. Summed up: as §1
Data set [13] deals with U-937. Put plainly: In vitro toxicity which caused 50% decrease in [14C]- leucine incorporation by the U-937 cells in culture at 40 uM; IN-Inactive. The format is functional, cell-based. As to conditions: Homo sapiens. Summed up:
as §1

Data set [14] relates to HL-60. As to the kind of experiment: In vitro toxicity which caused 50% decrease in [14C]- leucine incorporation by the HL-60 cells in culture at 40 uM; IN-Inactive. The format is functional, cell-based. As to conditions: Homo sapiens. Summed up:
as §1

The test system of data set [15] is Raji. Put plainly: In vitro toxicity which caused 50% decrease in [14C]- leucine incorporation by the Raji cells in culture at 40 uM; IN-Inactive. As to conditions: Homo sapiens. The format is functional, cell-based. Summed up: as §1
Data set [16] relates to K562. Put plainly: In vitro toxicity which caused 50% decrease in [14C]- leucine incorporation by the K-562 cells in culture at 40 uM; IN-Inactive. The format is functional, cell-based. As to conditions: Homo sapiens. The procedure, abridged: as §1
Data set [17] has as its system Raji. Described as §3. The format is cell-based. As to conditions: human, read-out: ID50 (the source's name). Summed up:
as §1

For data set [18], the system named is NALL-1. The description is as §2. The format is cell-based. As to conditions: human, read-out: ID50 (the source's name). Summed up: as §1
The subject of data set [19] is MOLT-4. The data set is described as §4. The format is cell-based. As to conditions: human, read-out: ID50 (the source's name). The procedure, abridged:
as §1

Data set [20] relates to U-937. Described as §5. As to conditions: human, read-out: ID50 (the source's name). The format is cell-based. The procedure, abridged: as §1

Take `CNc1nc(Br)nc2c1ncn2[C@@H]1C[C@@H](O)[C@H](CO)O1`: the IC50 with K562 [1] came out at 110 µM; in the data set on PHA-Ly [2], 30 µM; in the data set on HL-60 [3] it was 143 µM; with B-95-8 cell line [4], 253 µM; with NALL-1 [5] it was 230 µM; with Raji [6], 80 µM. For the same molecule, the IC50 is 177 µM in the data set with MOLT-4 [7] and 140 µM in the data set on U-937 [8].
As for `CN(C)c1nc(N(C)C)c2ncn([C@@H]3C[C@@H](O)[C@H](CO)O3)c2n1`, the ID50 entry in the data set on NALL-1 [9], in the data set on B-95-8 cell line [10], in the data set with PHA-Ly [11], with MOLT-4 [12], with U-937 [13] and in the data set with HL-60 [14] was “inactive” in each case. The ID50 entry with Raji [15] and in the data set on K562 [16] was “inactive” each time.
For the molecule `CSc1nc(SC)c2ncn([C@@H]3C[C@@H](O)[C@H](CO)O3)c2n1`, the IC50 in the data set with K562 [1] is above 300 µM; with PHA-Ly [2], 167 µM; with HL-60 [3], above 300 µM; in the data set on B-95-8 cell line [4], 225 µM; in the data set on NALL-1 [5], 173 µM; in the data set with Raji [6], 170 µM. Moreover, the IC50 was 141 µM in the data set on MOLT-4 [7] and above 300 µM with U-937 [8].
With `Nc1nc(Br)nc2c1ncn2[C@@H]1C[C@@H](O)[C@H](CO)O1`, the IC50 in the data set on K562 [1] stood at 83 µM; with PHA-Ly [2], 1.6 µM; with HL-60 [3], 41 µM; with B-95-8 cell line [4] it was 6 µM. In addition, the CC50 in the data set on Raji [17] is 700 nM; in the data set with NALL-1 [18] it was 12 µM; in the data set on MOLT-4 [19] it was 3.2 µM; in the data set on U-937 [20], 800 nM.
As to `CN(C)c1nc(N)c2ncn([C@@H]3C[C@@H](O)[C@H](CO)O3)c2n1`, the IC50 in the data set on K562 [1] is above 300 µM; with PHA-Ly [2], above 300 µM; with HL-60 [3] it was above 300 µM; in the data set on B-95-8 cell line [4], 182 µM; in the data set with NALL-1 [5], above 300 µM; with Raji [6] it was 125 µM. Moreover, the IC50 with MOLT-4 [7] and in the data set with U-937 [8] was above 300 µM throughout.
Take `CSc1nc(N(C)C)c2ncn([C@@H]3C[C@@H](O)[C@H](CO)O3)c2n1`: the IC50 in the data set on K562 [1] was above 300 µM; in the data set with PHA-Ly [2] it was 260 µM; with HL-60 [3] it was above 300 µM; in the data set on B-95-8 cell line [4], 116 µM; in the data set with NALL-1 [5] it was 188 µM; in the data set on Raji [6], 233 µM. Further, the results for the IC50 in the data set with MOLT-4 [7] and with U-937 [8] were 172 µM and 126 µM, respectively.
Regarding `CSc1nc(N)c2ncn([C@@H]3C[C@@H](O)[C@H](CO)O3)c2n1`, the IC50 was above 300 µM with K562 [1]; 82 µM in the data set with PHA-Ly [2]; above 300 µM with HL-60 [3]; above 300 µM in the data set with B-95-8 cell line [4]; 96 µM in the data set with NALL-1 [5]; 107 µM in the data set with Raji [6]. The IC50 in the data set on MOLT-4 [7] and with U-937 [8] was above 300 µM throughout.
Consider `CN(C)c1nc(Br)nc2c1ncn2[C@@H]1C[C@@H](O)[C@H](CO)O1`, for which the IC50 with K562 [1] is above 300 µM; in the data set with PHA-Ly [2], 88 µM; with HL-60 [3] it was above 300 µM; with B-95-8 cell line [4] it was above 300 µM; in the data set on NALL-1 [5], 290 µM; in the data set on Raji [6], above 300 µM. In addition, the results for the IC50 with MOLT-4 [7] and in the data set with U-937 [8] were above 300 µM and 164 µM, respectively.
With `CNc1nc(SC)nc2c1ncn2[C@@H]1C[C@@H](O)[C@H](CO)O1`, the IC50 in the data set with K562 [1] was above 300 µM; in the data set with PHA-Ly [2], 81 µM; with HL-60 [3] it was above 300 µM; in the data set on B-95-8 cell line [4], above 300 µM; with NALL-1 [5], 186 µM; with Raji [6], above 300 µM. Also, the IC50 in the data set with MOLT-4 [7] and in the data set on U-937 [8] was above 300 µM in each case.
